The source of these data is ChEMBL document CHEMBL4387722.

Data set [1] concerns the target T1, Phosphotyrosine protein phosphatase (Mycobacterium tuberculosis, UniProt A0A045ISB3).
T1 sequence (A0A045ISB3 whole entry): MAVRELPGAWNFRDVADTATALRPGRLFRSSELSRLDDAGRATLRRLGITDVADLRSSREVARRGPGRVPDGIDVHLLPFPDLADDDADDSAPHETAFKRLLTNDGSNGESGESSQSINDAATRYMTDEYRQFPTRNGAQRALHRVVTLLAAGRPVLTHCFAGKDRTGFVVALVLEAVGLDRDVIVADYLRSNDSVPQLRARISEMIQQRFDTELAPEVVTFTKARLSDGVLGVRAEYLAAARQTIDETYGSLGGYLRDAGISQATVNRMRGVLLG
In words: Inhibition of Mycobacterium tuberculosis His-tagged PtpB expressed in Escherichia coli Rosetta 2 (DE3) using pNPP as substrate after 30 mins by spectrophotometric method.

The next data set deals with HSP60/HSP10 (Homo sapiens, UniProt P10809). In words: Inhibition of human HSP60 expressed in Escherichia coli Rosetta 2(DE3)/human HSP10 expressed in Escherichia coli Rosetta 2(DE3) pLysS cells assessed as reduction in HSP60/HSP10-mediated denatured pig heart mitochondrial MDH refolding by measuring MDH enzyme activity using sodium mesoxalate as substrate after 40 to 60 mins by spectrometric analysis.

For data set [2], the target named is T2, Tyrosine-protein phosphatase non-receptor type 2 (Homo sapiens, UniProt P17706).
T2 sequence (P17706 whole entry): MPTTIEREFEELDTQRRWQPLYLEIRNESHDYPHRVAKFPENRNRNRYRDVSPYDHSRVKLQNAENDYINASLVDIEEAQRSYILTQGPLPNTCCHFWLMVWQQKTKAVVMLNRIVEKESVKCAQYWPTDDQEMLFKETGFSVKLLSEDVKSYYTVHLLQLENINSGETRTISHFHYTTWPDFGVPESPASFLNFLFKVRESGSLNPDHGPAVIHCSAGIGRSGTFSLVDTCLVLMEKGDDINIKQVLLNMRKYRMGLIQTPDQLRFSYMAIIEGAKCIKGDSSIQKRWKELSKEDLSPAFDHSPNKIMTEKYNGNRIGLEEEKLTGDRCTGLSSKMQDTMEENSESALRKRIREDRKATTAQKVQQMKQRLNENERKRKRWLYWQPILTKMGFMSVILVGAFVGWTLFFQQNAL
In words: Inhibition of human PTPN2 expressed in Escherichia coli Rosetta 2 (DE3) using pNPP as substrate after 45 mins by spectrophotometric method.

Data set [3] deals with Mycobacterium tuberculosis. Briefly: Antitubercular activity against Mycobacterium tuberculosis H37Rv after 5 days at 200 uM relative to control. It counts as functional. To be noted: 120 h. The method, boiled down: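 M. tuberculosis grown in liquid culture with compound at a fixed 200 μM for 5 days. Growth inhibition expressed as percent of control.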
For data set [4], the target named is T3, Tyrosine-protein phosphatase non-receptor type 5 (Homo sapiens, UniProt P54829).
T3 sequence (P54829 whole entry): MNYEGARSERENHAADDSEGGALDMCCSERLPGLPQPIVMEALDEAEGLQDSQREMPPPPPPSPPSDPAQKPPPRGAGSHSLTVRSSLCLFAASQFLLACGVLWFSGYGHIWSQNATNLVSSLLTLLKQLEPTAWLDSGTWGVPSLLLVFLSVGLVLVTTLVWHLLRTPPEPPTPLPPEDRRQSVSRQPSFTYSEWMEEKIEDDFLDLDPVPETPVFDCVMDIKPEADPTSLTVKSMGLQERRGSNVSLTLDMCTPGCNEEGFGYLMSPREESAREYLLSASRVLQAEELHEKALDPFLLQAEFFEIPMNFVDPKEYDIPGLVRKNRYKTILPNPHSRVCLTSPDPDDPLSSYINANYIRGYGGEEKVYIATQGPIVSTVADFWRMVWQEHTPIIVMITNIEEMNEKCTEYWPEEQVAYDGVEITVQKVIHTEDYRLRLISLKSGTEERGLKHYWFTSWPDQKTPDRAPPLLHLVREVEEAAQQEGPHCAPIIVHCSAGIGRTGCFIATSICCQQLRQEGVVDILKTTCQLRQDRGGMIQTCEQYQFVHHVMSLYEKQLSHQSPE
In words: Inhibition of human PTPN5 expressed in Escherichia coli Rosetta 2 (DE3) using pNPP as substrate after 45 mins by spectrophotometric method.

Data set [5] is described as follows: Inhibition of refolded rhodanese (unknown origin) preincubated with Escherichia coli GroEL/GroES for 60 mins by measuring rhodanese enzyme activity followed by compound addition by Fe(SCN)3 dye based spectrometric analysis. Details: species or system Homo sapiens.
Data set [6] concerns the target T4, Malate dehydrogenase, mitochondrial (Sus scrofa, UniProt P00346).
T4 sequence (P00346 whole entry): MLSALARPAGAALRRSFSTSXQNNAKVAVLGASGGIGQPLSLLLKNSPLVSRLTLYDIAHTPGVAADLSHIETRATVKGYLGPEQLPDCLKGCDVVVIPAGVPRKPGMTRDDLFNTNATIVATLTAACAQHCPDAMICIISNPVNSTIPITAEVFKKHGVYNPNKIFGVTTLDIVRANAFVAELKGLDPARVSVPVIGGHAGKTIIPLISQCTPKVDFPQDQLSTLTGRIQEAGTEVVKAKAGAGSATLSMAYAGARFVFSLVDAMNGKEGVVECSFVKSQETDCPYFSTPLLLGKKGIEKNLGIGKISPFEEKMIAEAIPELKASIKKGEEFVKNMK
Briefly: Inhibition of refolded pig heart mitochondrial MDH preincubated with Escherichia coli GroEL/GroES for 45 mins using sodium mesoxalate as substrate followed by compound addition and measured after 20 to 30 mins by spectrometric analysis.

Data set [7] in a line: Cytotoxicity against human THLE3 cells assessed as reduction in cell viability after 48 hrs by Alamar blue assay. The format is cell-based. The method, boiled down:
(§1)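 Alamar Blue viability read-out. Human liver (THLE-3) and kidney (HEK 293) cells incubated with compound for 48 h. Tested in dose-response to derive CC50.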

A short description of data set [8]: Cytotoxicity against human HEK293 cells assessed as reduction in cell viability after 48 hrs by Alamar blue assay. It counts as cell-based. The essentials:
as §1

Data set [9] has as its target T5, Tyrosine-protein phosphatase non-receptor type 1 (Homo sapiens, UniProt P18031).
T5 sequence (P18031 whole entry): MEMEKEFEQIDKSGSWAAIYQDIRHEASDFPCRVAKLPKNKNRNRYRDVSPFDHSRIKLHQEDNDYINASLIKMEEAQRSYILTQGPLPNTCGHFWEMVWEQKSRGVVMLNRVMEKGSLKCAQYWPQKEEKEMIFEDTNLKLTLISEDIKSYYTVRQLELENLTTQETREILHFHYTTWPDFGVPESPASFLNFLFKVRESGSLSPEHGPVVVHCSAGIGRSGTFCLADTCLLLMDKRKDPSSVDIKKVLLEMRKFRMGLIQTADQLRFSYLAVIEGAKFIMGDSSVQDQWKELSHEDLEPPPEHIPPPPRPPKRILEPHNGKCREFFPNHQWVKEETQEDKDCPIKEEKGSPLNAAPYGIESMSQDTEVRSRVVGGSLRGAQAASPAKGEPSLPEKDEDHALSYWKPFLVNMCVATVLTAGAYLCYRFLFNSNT
Briefly: Inhibition of human PTPN1 expressed in Escherichia coli Rosetta 2 (DE3) using pNPP as substrate after 45 mins by spectrophotometric method.

Data set [10] concerns Mycobacterium tuberculosis. Briefly: Antitubercular activity against Mycobacterium tuberculosis H37Rv after 5 days. The format is functional, organism-based. The following applies: 120 h.

Chain of HSP60/HSP10 (P10809 whole entry): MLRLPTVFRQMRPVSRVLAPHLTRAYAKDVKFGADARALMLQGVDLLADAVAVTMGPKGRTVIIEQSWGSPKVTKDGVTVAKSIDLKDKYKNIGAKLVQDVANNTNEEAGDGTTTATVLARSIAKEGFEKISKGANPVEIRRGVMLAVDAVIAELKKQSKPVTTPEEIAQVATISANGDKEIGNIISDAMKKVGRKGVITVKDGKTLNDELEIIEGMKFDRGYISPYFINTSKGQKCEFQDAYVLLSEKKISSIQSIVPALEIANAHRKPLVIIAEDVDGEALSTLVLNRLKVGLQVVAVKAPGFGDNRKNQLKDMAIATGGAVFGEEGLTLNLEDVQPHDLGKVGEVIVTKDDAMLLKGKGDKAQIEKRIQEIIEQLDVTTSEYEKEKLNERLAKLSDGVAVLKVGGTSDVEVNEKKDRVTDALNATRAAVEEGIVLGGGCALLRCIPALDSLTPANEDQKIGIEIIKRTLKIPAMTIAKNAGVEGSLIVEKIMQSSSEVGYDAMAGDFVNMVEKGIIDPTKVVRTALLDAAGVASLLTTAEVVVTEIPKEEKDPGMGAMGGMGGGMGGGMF
Chain of HSP60/HSP10 (P61604 whole entry, further chain): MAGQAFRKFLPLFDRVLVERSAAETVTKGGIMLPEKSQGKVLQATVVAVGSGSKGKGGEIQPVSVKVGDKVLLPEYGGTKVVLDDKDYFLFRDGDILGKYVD

On to `O=S(=O)(Nc1ccc2oc(-c3ccccc3)nc2c1)c1ccc(O)cc1`, for which the IC50 is 97 µM in data set [1]; 88 µM at HSP60/HSP10; more than 100 µM in [2]; 84 µM in data set [4]; more than 100 µM in [5]; more than 63 µM in data set [6]. The IC50 in data set [9] is 92 µM. In addition, at 200 µM the inhibition in [3] was 9%. For the same molecule, the CC50 at 48 h in data set [7] and in data set [8] was more than 100 µM each time.

Regarding `O=S(=O)(Nc1ccc2oc(-c3ccccc3)nc2c1)c1cccc(Cl)c1`, the IC50 was more than 100 µM in data set [1]; more than 100 µM at HSP60/HSP10; 51 µM in data set [2]; more than 100 µM in data set [4]; more than 100 µM in data set [5]; more than 63 µM in data set [6]. Also, half-maximal inhibition in [9] (IC50) was put at 88 µM. Also, the inhibition at 200 µM in data set [3] was 45%. The CC50 at 48 h in [7] was 45 µM; in data set [8], 70 µM.

On to `O=S(=O)(Nc1ccc(-c2nc3cc(NS(=O)(=O)c4cccc5nonc45)ccc3o2)cc1)c1cccc2nonc12`, for which the IC50 in data set [1] was determined as 8.8 µM; in data set [2], 58 µM; in [4], 40 µM; in data set [9], 34 µM. The same molecule registered an inhibition at 200 µM in data set [3] of 76%. This molecule also registered an EC50 in [10] of more than 200 µM.

Consider `CS(=O)(=O)Nc1ccc2oc(-c3ccc(NS(=O)(=O)c4ccc(Cl)s4)cc3)nc2c1`, for which the IC50 in data set [1] is 46 µM; in [2] it was more than 100 µM; in data set [4] it was more than 100 µM; in data set [9], 73 µM. This molecule gave an inhibition at 200 µM in data set [3] of 85%. For the same molecule, the response in data set [10] was half-maximal at 104 µM (EC50).

As to `N#Cc1cccc(S(=O)(=O)Nc2ccc(-c3nc4cc(NS(=O)(=O)c5cccc(C#N)c5)ccc4o3)cc2)c1`, the IC50 in data set [1] came to 33 µM; in data set [2], 48 µM; in data set [4] it was 44 µM; in data set [9] it was 37 µM. In addition, the inhibition at 200 µM in data set [3] came to 65%. This molecule showed an EC50 in data set [10] of more than 200 µM.

For the molecule `COc1ccccc1S(=O)(=O)Nc1ccc(-c2nc3ccccc3o2)cc1`, the IC50 was 59 µM in data set [1]; more than 100 µM on HSP60/HSP10; 53 µM in data set [2]; 44 µM in data set [4]; more than 100 µM in data set [5]; more than 63 µM in data set [6]. In addition, in data set [9], the IC50 was determined as 54 µM. In addition, in data set [3], at 200 µM the inhibition was 0%. Besides, the CC50 at 48 h in [7] and in data set [8] was more than 100 µM throughout.

As for `CS(=O)(=O)Nc1ccc2oc(-c3ccccc3)nc2c1`, the IC50 in data set [1] was more than 100 µM; at HSP60/HSP10 it was more than 100 µM; in data set [2] it was more than 100 µM; in data set [4], more than 100 µM; in data set [5], more than 100 µM; in [6] it was more than 63 µM. In addition, in data set [9], the 50% inhibitory concentration (IC50) is more than 100 µM. Besides, in data set [3], the inhibition at 200 µM is 6%. Moreover, the CC50 at 48 h in data set [7] and in data set [8] was more than 100 µM throughout.

As to `O=S(=O)(Nc1ccc2oc(-c3ccccc3)nc2c1)c1ccccc1O`, the IC50 in data set [1] was 98 µM; at HSP60/HSP10 it was 85 µM; in data set [2], more than 100 µM; in [4], 68 µM; in [5] it was more than 100 µM; in data set [6], more than 63 µM. Also, the IC50 in data set [9] is 76 µM. The inhibition at 200 µM in data set [3] is 18%. In addition, the results for the CC50 at 48 h in data set [7] and in data set [8] were 32 µM and 33 µM, respectively.

On to `O=S(=O)(Nc1ccc2oc(-c3ccccc3)nc2c1)c1ccc(F)c(C(F)(F)F)c1`, for which the IC50 in data set [1] is 46 µM; at HSP60/HSP10 it was 69 µM; in [2], 39 µM; in data set [4], 26 µM; in data set [5], more than 100 µM; in data set [6], more than 63 µM. In addition, it took 76 µM to reach half-maximal inhibition in data set [9] (IC50). Also, the inhibition at 200 µM in [3] came to 23%. The CC50 at 48 h in data set [7] is 55 µM; in data set [8], more than 100 µM.

Consider `O=S(=O)(Nc1ccc(-c2nc3cc(NS(=O)(=O)c4ccc(Cl)s4)ccc3o2)cc1)c1ccc(Cl)c(Cl)c1`, for which the IC50 amounted to 2.3 µM in data set [1], 12 µM in data set [2], 9.8 µM in [4] and 6.9 µM in [9]. This molecule also had an inhibition at 200 µM in [3] of 0%.

Take `O=S(=O)(Nc1ccc2oc(-c3ccc(NS(=O)(=O)c4ccc(Cl)s4)cc3)nc2c1)c1ccc2ncsc2c1`: the IC50 in data set [1] was 3.6 µM; in data set [2], 9.3 µM; in data set [4] it was 11 µM; in data set [9] it was 12 µM. Moreover, the inhibition at 200 µM in data set [3] was determined as 50%.

`O=C(O)c1cccc(S(=O)(=O)Nc2ccc(-c3nc4cc(NS(=O)(=O)c5cccc(C(=O)O)c5)ccc4o3)cc2)c1`: the IC50 in data set [1] is 9.9 µM; in [2], more than 100 µM; in data set [4], more than 100 µM; in data set [9], more than 100 µM. In data set [3], this molecule returned an inhibition at 200 µM of 7%.

As to `O=S(=O)(Nc1ccc(-c2nc3cc(NS(=O)(=O)c4ccc(Cl)s4)ccc3o2)cc1)c1ccc(Br)cc1`, the IC50 in [1] worked out at 5.3 µM; in [2], 11 µM; in data set [4] it was 8.8 µM; in data set [9], 8.8 µM. This molecule came in with an inhibition at 200 µM in data set [3] of 0%.

Take `O=S(=O)(Nc1ccc(-c2nc3cc(NS(=O)(=O)C(F)(F)F)ccc3o2)cc1)C(F)(F)F`: the IC50 in data set [1] is 42 µM; in data set [2], more than 100 µM; in data set [4] it was more than 100 µM; in data set [9], more than 100 µM. This molecule also yielded an inhibition at 200 µM in [3] of 28%.

For the molecule `O=S(=O)(Nc1ccc(-c2nc3cc(NS(=O)(=O)c4cccc(C(F)(F)F)c4)ccc3o2)cc1)c1cccc(C(F)(F)F)c1`, the IC50 was found to be 2.9 µM in data set [1], 12 µM in [2], 16 µM in [4] and 12 µM in [9]. The inhibition at 200 µM in [3] is 0%.
